Data on one compound can be found in ChEMBL document CHEMBL4373686, “Methyl sulfonamide substituents improve the pharmacokinetic properties of bicyclic 2-pyridone based Chlamydia trachomatis inhibitors” (Medchemcomm, 2019).

A short description of series [1]: Tmax in C3H/HeOuJ mouse at 10 mg/kg, po measured upto 24 hrs. The note with it: in vivo.
A short description of series [2]: Intrinsic clearance in mouse liver microsomes at 1 uM incubated for 5 to 60 mins in presence of NADPH by LC-MS/MS analysis. The format is ADME, Microsome. An outline of the steps: (§1)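 Liver microsomes 0.5 mg/ml, compound 1 μM in 100 mM phosphate pH 7.4; started with 1 mM NADPH (final). Sampled 0–60 min, quenched in cold acetonitrile, parent remaining by LC-MS/MS; ln % remaining versus time fitted by linear regression.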

Series [3] can be described thus: Cmax in C3H/HeOuJ mouse at 1 mg/kg, iv measured upto 24 hrs. The conditions noted are these: in vivo.
Series [4] can be described thus: Toxicity in C3H/HeJ mouse infected with Chlamydia trachomatis serovar D/ATCC VR-885 assessed as vital signs at 10 mg/kg, po BID administered 21 consecutive days. Format: organism-based. The conditions noted are these: in vivo, in the assay text read “7 consecutive days” for “21 consecutive days”. In short, it runs like this:
(§2)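 Female C3H/HeJ mice given 2.4 mg medroxyprogesterone acetate s.c. 10 and 3 days before intravaginal infection (5000 CFU). Nine mice dosed by gavage 100 μL of 2.33 mg/mL emulsion, twice daily; vehicle and doxycycline groups. Vaginal swabs on days 2–21 titrated on HeLa cells, immunostained, counted by automated microscopy.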

Series [5] in a line: Volume of distribution at steady state in C3H/HeJ mouse at 1 mg/kg, iv measured upto 24 hrs. The format is ADME, organism-based. The conditions noted are these: in vivo. An outline of the steps: (§3)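 Female C3H mice, three per dose and route; IV as 50 μL tail-vein injection in PBS with 10% cremophor, 5% EtOH, 4% DMSO; PO as 100 μL gavage in lipid-vehicle/water emulsion. Tail-vein blood at 10 min (IV) and 0.5–24 h; acetonitrile mixed, methanol extracted, LC-MS/MS against spiked blank blood standards; non-compartmental analysis, errors as SD.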

A short description of series [6]: Half life in C3H/HeOuJ mouse at 10 mg/kg, po measured upto 24 hrs. The note with it: in vivo.
The test system of series [7] is Chlamydia trachomatis. As to the kind of experiment: Antibacterial activity against Chlamydia trachomatis 434/Bu serovar L2/ATCC VR-902B in HeLa 229 cells infected with cell lysates from 48 hrs at 1 uM compound treated HeLa 229 cells with Chlamydia trachomatis infection assessed as inhibition of reinfection and measured after 48 hrs post re-infection by DAPI staining based arrayscan automated microscopic method relative to control. The format is functional, organism-based. An outline of the steps:
(§4)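 HeLa 229 cells infected with C. trachomatis L2 EBs at MOI 0.3–0.5; compound added in RPMI 1 h post infection; 44–48 h, then water lysis. 10-fold serial dilutions of lysate reinfect fresh HeLa; 44–46 h, methanol fixed, anti-Chlamydia/FITC antibody plus DAPI stain, IFUs counted by automated microscopy; % IFU versus DMSO control; three independent experiments, duplicates.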

Series [8] can be described thus: Fraction unbound in CD-1 mouse plasma at 10 uM incubated for 4 hrs by LC-MS/MS-based equilibrium dialysis method. Format: ADME, cell-free. In short, it runs like this: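 Rapid equilibrium dialysis: 10% CD-1 mouse plasma in isotonic buffer spiked to 10 μM compound, 1% DMSO final, against phosphate buffer pH 7.4; 37 °C, 900 rpm, 4 h. Matrix-matched samples precipitated with methanol, LC-MS/MS; fu corrected for plasma dilution.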

A short description of series [9]: Cmax in C3H/HeJ mouse at 10 mg/kg, po measured upto 24 hrs. Format: ADME, organism-based. Also noted: dose 10 mg/kg, route oral. The conditions noted are these: in vivo. An outline of the steps: as §3
A short description of series [10]: Half life in C3H/HeJ mouse at 1 mg/kg, iv measured upto 24 hrs. The note with it: in vivo. The format is ADME, organism-based. An outline of the steps:
as §3

The nature of series [11]: Efflux ratio of apparent permeability in human Caco2 cells at 1 uM after 15 to 60 mins by LC-MS/MS analysis. Format: ADME, cell-based. The conditions noted are these: caco-2, 1 µM. In short, it runs like this: (§5)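 Caco-2 monolayers (passage 94–105) used on day 21 on filter supports; 1 μM donor solution applied apical or basolateral, pH 7.4 both chambers, 37 °C, 500 rpm stirring. Receiver sampled at 15, 30, 60 min, donor at 60 min for mass balance; LC-MS/MS with warfarin internal standard.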
In general terms: Passage across Caco-2 layers is used to estimate intestinal permeability.

A short description of series [12]: Clearance in C3H/HeOuJ mouse at 1 mg/kg, iv measured upto 24 hrs. The conditions noted are these: in vivo.
Series [13] can be described thus: Solubility of compound in PBS at 0.2 to 0.5 mg after 48 hrs by LC-MS/MS based shake flask method. Format: physicochemical.
Series [14] is described as follows: AUC (0 to infinity) in C3H/HeOuJ mouse at 10 mg/kg, po measured upto 24 hrs. The note with it: in vivo.
Series [15] in a line: Apparent permeability from apical to basolateral side in human Caco2 cells at 1 uM after 15 to 60 mins by LC-MS/MS analysis. The note with it: caco-2, 1 µM. Format: ADME, cell-based. In short, it runs like this:
as §5

Series [16] in a line: AUC (0 to infinity) in C3H/HeOuJ mouse at 1 mg/kg, iv measured upto 24 hrs. The note with it: in vivo.
Series [17] is described as follows: Oral bioavailability in C3H/HeOuJ mouse at 10 mg/kg measured upto 24 hrs. The note with it: in vivo.
In series [18] the test system is Chlamydia trachomatis. As to the kind of experiment: Antibacterial activity against Chlamydia trachomatis serovar D/ATCC VR-885 infected in C3H/HeJ mouse assessed as reduction in vaginal infection at 10 mg/kg, po BID administered 21 consecutive days by vaginal swab based immunostaining arrayscan automated microscopic method. The conditions noted are these: in the assay text read “7 consecutive days” for “21 consecutive days”. Format: functional, organism-based. In short, it runs like this: as §2

A short description of series [19]: Intrinsic clearance in human liver microsomes at 1 uM incubated for 5 to 60 mins in presence of NADPH by LC-MS/MS analysis. Format: ADME, Microsome. In short, it runs like this:
as §1
On the technique in general: Microsomes from liver hold many membrane-bound enzymes, among them those of drug oxidation.

Series [20] has as its system HeLa 229. As to the kind of experiment: Cytotoxicity against human HeLa 229 cells assessed as cell viability at 10 uM after 48 hrs resazurin dye based fluorescence method relative to control. The conditions noted are these: hela 229, 48 h. An outline of the steps:
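HeLa cells in colorless DMEM with 10% FBS, compound in 0.5% DMSO for 48 h; resazurin added, 3 h at 37 °C, 5% CO2, dark; fluorescence ex 535/em 595 nm; triplicate wells as percent of DMSO control.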

In series [21] the test system is Chlamydia trachomatis. As to the kind of experiment: Antibacterial activity against Chlamydia trachomatis 434/Bu serovar L2/ATCC VR-902B in HeLa 229 cells infected with cell lysates from 48 hrs at 2.5 uM compound treated HeLa 229 cells with Chlamydia trachomatis infection assessed as inhibition of reinfection and measured after 48 hrs post re-infection by DAPI staining based arrayscan automated microscopic method relative to control. The format is functional, organism-based. In short, it runs like this:
as §4

In brackets after ≈: the same amount, converted by molar mass. Activity calls are given as the source filed them. The calls are words filed in the database; no cut-off is given here.

Regarding `CS(=O)(=O)Nc1c(Cc2cccc3ccccc23)cc(=O)n2c1SCC2C(=O)Nc1ccccc1` (racemic), the Tmax in series [1] was 1 h. Moreover, the CLH stood at 59 µL/min/mg in series [2] and 39 µL/min/mg in series [19]. Further, the values for the Cmax in series [3] and in series [9] were 1700 nM and 3700 nM, respectively. Besides, the Activity entry is listed as “Non-Toxic” in [4] and 94% in [20]. The same compound had a Vdss in [5] of 0.62 L/kg. In addition, the figures for the t1/2 in [6] and in series [10] were 2.6 h and 5.3 h, respectively. Besides, the results for the inhibition in series [7] and in series [21] were 23% and 89%, respectively. In addition, the Fu in series [8] is given as 0.39%. Moreover, the Ratio in series [11] amounted to 2. In series [12], this compound returned a CL of 0.01 L/h. The compound further showed a thermodynamic solubility at 48 h in series [13] of 1.3 µM (≈ 0.657 µg/mL). Further, the results for the AUC in series [14] and in series [16] were 20.3 µM·h and 4.8 µM·h, respectively. Further, in [15], the Papp worked out at 30 ×10⁻⁶ cm/s. This compound also had a F in series [17] of 41%. For the same compound, the outcome in [18] was inactive.

As a reminder, the Tmax is the time from dosing to the highest level. For orientation: Cmax means the highest concentration seen after dosing. Broadly, the Vdss is a proportionality between amount in the body and measured concentration, not a real space. As usually defined, the inhibition is the drop in the measured response relative to a control, in per cent. In general, thermodynamic solubility refers to solubility found after equilibrating the solid with the medium. The AUC is concentration integrated over time. Low values mean low exposure, high ones high exposure. The term Papp denotes the rate of passage across a membrane or cell layer, normalised by area and donor concentration.
